Test results taken from ChEMBL document CHEMBL1122187, “Synthesis and antiviral activity of certain carbamoylpyrrolopyrimidine and pyrazolopyrimidine nucleosides” (1982).

Legend:
[1] = test system: Vero; experiment: In vitro antiviral activity against herpes simplex type 1 (HSV-1) virus was determined in african green monkey kidney (vero,V) expressed as virus rating. Toxic level(>1000 ug/mL); format: functional, Chlorocebus sabaeus
Summary of the method: (§1)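 Cell monolayers (18 h) infected with 320 TCID50 of virus. Compound was added within 15–30 min at half-log dilutions from 1000 to 1 μg/mL. After 72 h at 37 °C in 5% CO2, CPE was scored 0–4 by microscopy. VR = sum of (virus control − treated) scores, halved at partially toxic levels, divided by 10 × test cups per drug level.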

[2] = test system: Vero; experiment: In vitro antiviral activity against vaccinia(VV) virus was determined in african green monkey kidney (vero,V) expressed as virus rating. Toxic level(>1000 ug/mL); format: functional, Chlorocebus sabaeus; summary of the method: as §1
[3] = test system: Vero; experiment: In vitro antiviral activity against parainfluenza type 3(para 3) virus was determined in african green monkey kidney (vero,V) expressed as virus rating. Toxic level(>1000 ug/mL); format: functional, Chlorocebus sabaeus; summary of the method: as §1
[4] = test system: HEp-2; experiment: In vitro antiviral activity against vaccinia(VV) virus was determined in human laryngeal epithelioma (HEp-2,H)expressed as virus rating. Toxic level (320 ug/mL); format: functional; summary of the method: as §1
[5] = test system: HEp-2; experiment: In vitro antiviral activity against parainfluenza type-3 (para 3) virus was determined in human laryngeal epithelioma (HEp-2,H)expressed as virus rating. Toxic level(320 ug/mL); format: functional; summary of the method: as §1
[6] = test system: HEp-2; experiment: In vitro antiviral activity against herpes simplex type 1 (HSV-1) virus was determined in human laryngeal epithelioma (HEp-2,H)expressed as virus rating. Toxic level(320 ug/mL); format: functional; summary of the method: as §1
[7] = test system: Vero; experiment: In vitro antiviral activity against vaccinia(VV) virus was determined in african green monkey kidney (vero,V) expressed as virus rating.; format: functional, Chlorocebus sabaeus; summary of the method: as §1
[8] = test system: Vero; experiment: In vitro antiviral activity against parainfluenza type 3(para 3) virus was determined in african green monkey kidney (vero,V) expressed as virus rating.; format: functional, Chlorocebus sabaeus; summary of the method: as §1
[9] = test system: Vero; experiment: In vitro antiviral activity against parainfluenza type 3(para 3) virus was determined in african green monkey kidney (vero,V) expressed as virus rating. Toxic level(1000 ug/mL); format: functional, Chlorocebus sabaeus; summary of the method: as §1
[10] = test system: HEp-2; experiment: In vitro antiviral activity against parainfluenza type 3(para 3) virus was determined in human laryngeal epithelioma (HEp-2,H)expressed as virus rating. Toxic level(100 ug/mL); format: functional; summary of the method: as §1
[11] = test system: HEp-2; experiment: In vitro antiviral activity against vaccinia(VV) virus was determined in human laryngeal epithelioma (HEp-2,H)expressed as virus rating. Toxic level(100 ug/mL); format: functional; summary of the method: as §1
[12] = test system: HEp-2; experiment: In vitro antiviral activity against herpes simplex type 1 (HSV-1) virus was determined in human laryngeal epithelioma (HEp-2,H)expressed as virus rating. Toxic level(100 ug/mL); format: functional; summary of the method: as §1
[13] = test system: Vero; experiment: In vitro antiviral activity against herpes simplex type 1 (HSV-1) virus was determined in african green monkey kidney (vero,V) expressed as virus rating. Toxic level(1000 ug/mL); format: functional, Chlorocebus sabaeus; summary of the method: as §1
[14] = test system: Vero; experiment: In vitro antiviral activity against vaccinia(VV) virus was determined in african green monkey kidney (vero,V) expressed as virus rating. Toxic level(1000 ug/mL); format: functional, Chlorocebus sabaeus; summary of the method: as §1
[15] = test system: Vero; experiment: Percentage plaque reduction was determined against Sandfly fever (SF) virus in african green monkey kidney (vero,V) at a conc of 100-250 ug/mL. Toxic level(>1000 ug/mL); format: functional, Chlorocebus sabaeus
[16] = test system: Vero; experiment: Percentage plaque reduction was determined against Sandfly fever (SF) virus in african green monkey kidney (vero,V) at a conc of 25-100 ug/mL. Toxic level(>1000 ug/mL); format: functional, Chlorocebus sabaeus
[17] = test system: Vero; experiment: Percentage plaque reduction was determined against rift valley fever(RVF) virus in african green monkey kidney (vero,V) at a conc of <25 ug/mL. Toxic level(>1000 ug/mL); format: functional, Chlorocebus sabaeus
[18] = test system: Vero; experiment: Percentage plaque reduction was determined against venezuelan equine encephalitis (VEE) virus in african green monkey kidney (vero,V) at a conc of 250-500 ug/mL. Toxic level(>1000 ug/mL); format: functional, Chlorocebus sabaeus
[19] = test system: Vero; experiment: 0 Percentage plaque reduction was determined against rift valley fever(RVF) virus in african green monkey kidney (vero,V) at a conc of 250-500 ug/mL. Toxic level(>1000 ug/mL); format: functional, Chlorocebus sabaeus
[20] = test system: Vero; experiment: Percentage plaque reduction was determined against rift valley fever(RVF) virus in african green monkey kidney (vero,V) at a conc of 100-250 ug/mL. Toxic level(>1000 ug/mL); format: functional, Chlorocebus sabaeus
[21] = test system: Vero; experiment: Percentage plaque reduction was determined against venezuelan equine encephalitis (VEE) virus in african green monkey kidney (vero,V) at a conc of 25-100 ug/mL. Toxic level(>1000 ug/mL); format: functional, Chlorocebus sabaeus
[22] = test system: Vero; experiment: Percentage plaque reduction was determined against venezuelan equine encephalitis (VEE) virus in african green monkey kidney (vero,V) at a conc of 100-250 ug/mL. Toxic level(>1000 ug/mL); format: functional, Chlorocebus sabaeus
[23] = test system: Vero; experiment: Percentage plaque reduction was determined against rift valley fever(RVF) virus in african green monkey kidney (vero,V) at a conc of 25-100 ug/mL. Toxic level(>1000 ug/mL); format: functional, Chlorocebus sabaeus
[24] = test system: Vero; experiment: Percentage plaque reduction was determined against venezuelan equine encephalitis (VEE) virus in african green monkey kidney (vero,V) at a conc of <25 ug/mL./Toxic level(>1000 ug/mL); format: functional, Chlorocebus sabaeus
[25] = test system: Vero; experiment: Percentage plaque reduction was determined against Sandfly fever (SF) virus in african green monkey kidney (vero,V) at a conc of <25 ug/mL. Toxic level(>1000 ug/mL); format: functional, Chlorocebus sabaeus
Summary of the method: (§2)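 Infected Vero 24-well monolayers: virus adsorbed 1 h at 37 °C, then overlaid with agar holding dilutions of compound and incubated again at 37 °C with CO₂. Plaques were stained with crystal violet and counted. Inhibition was scored as % plaque reduction bands (10-30%, 31-60%, 61-90%), each tied to a drug concentration range.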

[26] = test system: Vero; experiment: Percentage plaque reduction was determined against Sandfly fever (SF) virus in african green monkey kidney (vero,V) at a conc of 250-500 ug/mL. Toxic level(>1000 ug/mL); format: functional, Chlorocebus sabaeus
[27] = test system: Vero; experiment: Percentage plaque reduction was determined against pichinde(PICH) virus in african green monkey kidney (vero,V). Toxic level(>1000 ug/mL); 31-60; format: functional, Chlorocebus sabaeus; summary of the method: as §2
[28] = test system: Vero; experiment: Percentage plaque reduction was determined against yellow fever(YF) virus in african green monkey kidney Toxic level(>1000 ug/mL); format: functional, Chlorocebus sabaeus
[29] = test system: HEp-2; experiment: In vitro antiviral activity against parainfluenza type 3 (para 3) type 1 (HSV-1) virus was determined in human laryngeal epithelioma (HEp-2,H)expressed as virus rating. Toxic level(>1000 ug/mL); format: functional; summary of the method: as §1
[30] = test system: Vero; experiment: Percentage plaque reduction was determined against venezuelan equine encephalitis (VEE) virus in african green monkey kidney (vero,V) at a conc of 250-500 ug/mL. Toxic level(>1000 ug/mL); 10-30; format: functional, Chlorocebus sabaeus
[31] = test system: Vero; experiment: Percentage plaque reduction was determined against Sandfly fever (SF) virus in african green monkey kidney (vero,V) at a conc of 25-100 ug/mL. Toxic level(>1000 ug/mL); 61-90; format: functional, Chlorocebus sabaeus
[32] = test system: Vero; experiment: Percentage plaque reduction was determined against pichinde(PICH) virus in african green monkey kidney (vero,V). Toxic level(>1000 ug/mL); 61-90; format: functional, Chlorocebus sabaeus; summary of the method: as §2
[33] = test system: HEp-2; experiment: In vitro antiviral activity against vaccinia(VV) virus was determined in human laryngeal epithelioma (HEp-2,H)expressed as virus rating. Toxic level(>1000 ug/mL); format: functional; summary of the method: as §1
[34] = test system: Vero; experiment: Percentage plaque reduction was determined against yellow fever(YF) virus in african green monkey kidney (vero,V).Toxic level(>1000 ug/mL); 61-90; format: functional, Chlorocebus sabaeus
[35] = test system: Vero; experiment: Percentage plaque reduction was determined against rift valley fever(RVF) virus in african green monkey kidney (vero,V) at a conc of 100-250 ug/mL. Toxic level(>1000 ug/mL); 31-60; format: functional, Chlorocebus sabaeus
[36] = test system: HEp-2; experiment: In vitro antiviral activity against herpes simplex type 1 (HSV-1) virus was determined in human laryngeal epithelioma (HEp-2,H)expressed as virus rating. Toxic level(>1000 ug/mL); format: functional; summary of the method: as §1

Q: What does the source list for OC[C@H]1OC(n2ncc3c(S)ncnc32)[C@H](O)[C@@H]1O (some centres not stated)?
A: Virus rating [1]: 0; Virus rating [2]: 0.9; Virus rating [3]: 0.7

Q: Which Virus rating [4] does the source give for NC(=O)c1ncnc2c1ncn2C1O[C@H](CO)[C@@H](O)[C@H]1O (some centres not stated) here?
A: 1.1

Q: What about the Virus rating [1] of the same molecule?
A: 0.6

Q: What about the Virus rating [2] of the same molecule?
A: 1.5

Q: What about the Virus rating [5] of the same molecule?
A: 1.4

Q: What about the Virus rating [6] of the same molecule?
A: 0.6

Q: What about the Virus rating [3] of the same molecule?
A: 0

Q: CSc1ncnc2c1cnn2C1O[C@H](CO)[C@@H](O)[C@H]1O (some centres not stated) was tested. Which Virus rating [7] did it give?
A: 0.2

Q: What about the Virus rating [1] of the same molecule?
A: 0.2

Q: What about the Virus rating [8] of the same molecule?
A: 1

Q: With NC(=O)c1ncnc2c1ccn2C1O[C@H](CO)[C@@H](O)[C@H]1O (some centres not stated) as the molecule, how does the Virus rating [9] read?
A: 0.4

Q: What about the Virus rating [10] of the same molecule?
A: 0.2

Q: What about the Virus rating [11] of the same molecule?
A: 1.2

Q: What about the Virus rating [12] of the same molecule?
A: 0

Q: What about the Virus rating [13] of the same molecule?
A: 0.4

Q: What about the Virus rating [14] of the same molecule?
A: 1.3

Q: Which results are given for O=C1N=CN=C2C1C=NN2C1O[C@H](CO)[C@@H](O)[C@H]1O (some centres not stated)?
A: Plaque reduction [15]: 0%; Plaque reduction [16]: 0%; Plaque reduction [17]: 0%; Virus rating [1]: 0; Plaque reduction [18]: 0%; Plaque reduction [19]: 0%; Plaque reduction [20]: 0%; Plaque reduction [21]: 0%; Plaque reduction [22]: 0%; Plaque reduction [23]: 0%; Plaque reduction [24]: 0%; Plaque reduction [25]: 0%; Plaque reduction [26]: 0%; Plaque reduction [27]: 31%; Plaque reduction [28]: 0%

Q: Which Virus rating [29] does the source give for NC(=O)c1ncn([C@@H]2O[C@H](CO)[C@@H](O)[C@H]2O)n1 [RIBAVIRIN] here?
A: 1.7

Q: What about the Plaque reduction [30] of the same molecule?
A: 10%

Q: What about the Plaque reduction [31] of the same molecule?
A: 61%

Q: And the Plaque reduction [32]?
A: 61%

Q: And the Virus rating [1]?
A: 0.6

Q: What about the Virus rating [33] of the same molecule?
A: 1.7

Q: And the Plaque reduction [34]?
A: 61%

Q: And the Virus rating [2]?
A: 1.2

Q: What about the Plaque reduction [35] of the same molecule?
A: 31%

Q: What about the Virus rating [36] of the same molecule?
A: 1.2

Q: And the Virus rating [3]?
A: 1.3

Q: How did the Virus rating [9] turn out when OC[C@H]1O[C@@H](n2cnc3c(S)ncnc32)[C@H](O)[C@@H]1O [THIOINOSINE] was run?
A: 1.2

Q: And the Virus rating [13]?
A: 0.8

Q: And the Virus rating [14]?
A: 1.1
